# Data as given in ChEMBL document CHEMBL4007420, “Structural Optimization and Pharmacological Evaluation of Inhibitors Targeting Dual-Specificity Tyrosine Phosphorylation-Regulated Kinases (DYRK) and CDC-like kinases (CLK) in Glioblastoma” (J Med Chem, 2017).
# pEC50, pIC50: −log10 of the molar value. Active and inactive are the calls of the source. The rule behind the calls is not given here.
# Tests used:
# [1] = molecular target: T1, Dual specificity tyrosine-phosphorylation-regulated kinase 2 (Homo sapiens, UniProt Q92630); assay: Inhibition of DYRK2 (unknown origin) using woodtide as substrate after 40 mins in presence of [gamma-33P]ATP by microbeta scintillation counting
# T1 sequence (Q92630 whole entry): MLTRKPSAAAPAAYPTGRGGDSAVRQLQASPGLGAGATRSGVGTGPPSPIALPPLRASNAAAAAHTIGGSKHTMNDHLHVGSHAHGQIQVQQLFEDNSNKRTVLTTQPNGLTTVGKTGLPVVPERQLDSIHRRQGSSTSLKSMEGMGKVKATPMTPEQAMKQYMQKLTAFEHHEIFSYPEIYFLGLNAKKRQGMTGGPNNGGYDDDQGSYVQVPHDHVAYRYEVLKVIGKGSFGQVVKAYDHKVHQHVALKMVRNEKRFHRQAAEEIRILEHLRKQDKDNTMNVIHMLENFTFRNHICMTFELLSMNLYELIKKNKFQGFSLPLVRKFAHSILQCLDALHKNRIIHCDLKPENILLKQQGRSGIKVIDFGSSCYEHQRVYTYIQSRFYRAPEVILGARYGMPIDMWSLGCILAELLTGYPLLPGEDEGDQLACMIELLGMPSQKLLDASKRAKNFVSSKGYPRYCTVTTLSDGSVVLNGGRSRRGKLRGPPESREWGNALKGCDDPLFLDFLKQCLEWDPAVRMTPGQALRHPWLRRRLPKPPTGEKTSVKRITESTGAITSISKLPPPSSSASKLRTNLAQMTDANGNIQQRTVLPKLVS
# [2] = molecular target: Dual specificity tyrosine-phosphorylation-regulated kinase 1A (Homo sapiens, UniProt Q13627); assay: Inhibition of DYRK1A (unknown origin) using woodtide as substrate after 10 mins in presence of [gamma-33P]ATP by microbeta scintillation counting
# [3] = molecular target: Dual specificity tyrosine-phosphorylation-regulated kinase 1B (Homo sapiens, UniProt Q9Y463); assay: Inhibition of DYRK1B (unknown origin) using woodtide as substrate after 40 mins in presence of [gamma-33P]ATP by microbeta scintillation counting
# Chain of Dual specificity tyrosine-phosphorylation-regulated kinase 1B (Q9Y463 whole entry): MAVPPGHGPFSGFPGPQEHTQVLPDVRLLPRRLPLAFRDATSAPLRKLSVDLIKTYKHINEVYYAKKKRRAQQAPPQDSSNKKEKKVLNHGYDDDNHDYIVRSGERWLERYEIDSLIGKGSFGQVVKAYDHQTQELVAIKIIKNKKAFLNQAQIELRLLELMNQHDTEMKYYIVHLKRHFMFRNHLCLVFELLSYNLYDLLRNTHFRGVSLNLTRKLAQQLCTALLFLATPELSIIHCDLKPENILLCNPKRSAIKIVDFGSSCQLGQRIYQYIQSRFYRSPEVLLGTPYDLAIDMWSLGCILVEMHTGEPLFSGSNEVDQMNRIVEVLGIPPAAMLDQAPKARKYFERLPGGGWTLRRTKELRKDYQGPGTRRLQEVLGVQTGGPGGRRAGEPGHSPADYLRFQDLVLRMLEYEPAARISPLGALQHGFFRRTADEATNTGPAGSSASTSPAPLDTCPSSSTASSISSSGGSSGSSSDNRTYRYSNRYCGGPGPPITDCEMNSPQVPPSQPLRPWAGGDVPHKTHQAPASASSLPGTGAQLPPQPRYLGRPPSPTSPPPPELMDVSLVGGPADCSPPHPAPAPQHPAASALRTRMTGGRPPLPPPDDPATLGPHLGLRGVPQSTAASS
# [4] = molecular target: Dual specificity protein kinase CLK1 (Homo sapiens, UniProt P49759); assay: Inhibition of CLK1 (unknown origin) using KKGRSRSRSRSRSR as substrate after 40 mins in presence of [gamma-33P]ATP by microbeta scintillation counting
# Chain of Dual specificity protein kinase CLK1 (P49759 whole entry): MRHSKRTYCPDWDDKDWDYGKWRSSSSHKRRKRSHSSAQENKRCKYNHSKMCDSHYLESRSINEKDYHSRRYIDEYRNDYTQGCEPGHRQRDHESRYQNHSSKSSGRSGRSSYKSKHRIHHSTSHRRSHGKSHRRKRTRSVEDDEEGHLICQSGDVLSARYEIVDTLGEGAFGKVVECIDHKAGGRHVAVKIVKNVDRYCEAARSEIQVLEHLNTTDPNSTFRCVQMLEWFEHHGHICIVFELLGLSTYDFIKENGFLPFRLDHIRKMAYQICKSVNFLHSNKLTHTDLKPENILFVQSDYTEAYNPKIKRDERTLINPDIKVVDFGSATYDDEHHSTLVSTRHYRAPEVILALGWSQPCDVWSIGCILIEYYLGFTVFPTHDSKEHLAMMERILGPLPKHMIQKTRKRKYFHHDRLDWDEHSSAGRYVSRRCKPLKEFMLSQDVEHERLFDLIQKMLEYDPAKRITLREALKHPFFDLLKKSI
# How it was run: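 CLK1 was assayed with RS peptide substrate at 100 µM ATP.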
# [5] = Cytotoxicity against patient-derived RN1 cells assessed as reduction in cell viability after 3 days by Alamar blue assay; type: functional, cell-based; details: Homo sapiens, RN1, 72 h
# How it was run: (§1)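 The patient-derived glioblastoma lines were grown as stem cells under defined conditions to keep the phenotype and genotype of the resected tumours. Viability after treatment was read with Alamar blue.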
# [6] = Cytotoxicity against patient-derived WK1 cells assessed as reduction in cell viability after 5 days by Alamar blue assay; type: functional, cell-based; details: Homo sapiens, WK1, 120 h; how it was run: as §1
# [7] = Cytotoxicity against patient-derived JK2 cells assessed as reduction in cell viability after 3 days by Alamar blue assay; type: functional, cell-based; details: Homo sapiens, JK2, 72 h; how it was run: as §1
# [8] = Cytotoxicity against patient-derived SJH1 cells assessed as reduction in cell viability after 3 days by Alamar blue assay; type: functional, cell-based; details: Homo sapiens, SJH1, 72 h; how it was run: as §1
# Homo sapiens = species on record: Homo sapiens; assay: Inhibition of tubulin (unknown origin) polymerization
# A 172 [9] = assay: Cytotoxicity against human A172 cells assessed as reduction in cell viability after 3 days by Alamar blue assay; type: functional, cell-based; details: A 172, 72 h
# U-251 [10] = assay: Cytotoxicity against human U251 cells assessed as reduction in cell viability after 3 days by Alamar blue assay; type: functional, cell-based; details: U-251, 72 h
# U-251 [11] = assay: Antimigratory activity in human U251 cells assessed as velocity of migration at 1 uM measured up to 20 hrs by wound scratch assay (reference value: 2159 to 2653 micrometer/hr); type: functional
# How it was run: (§2)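 Wound-healing migration assay: cell movement across the wound is measured as velocity (µm/h). Compounds were tested at 0, 1.0, 5.0 and 10.0 µM. Values are mean ± SEM of 3 independent experiments.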
# U-251 [12] = assay: Antimigratory activity in human U251 cells assessed as velocity of migration at 5 uM measured up to 20 hrs by wound scratch assay (reference value: 2159 to 2653 micrometer/hr); type: functional; how it was run: as §2
# U-251 [13] = assay: Antimigratory activity in human U251 cells assessed as velocity of migration at 10 uM measured up to 20 hrs by wound scratch assay (reference value: 2159 to 2653 micrometer/hr); type: functional; how it was run: as §2
# U-251 [14] = assay: Antiinvasive activity in human U251 cells assessed as velocity of invasion at 1 uM measured up to 20 hrs by matrigel assay (reference value: 1151 to 1710 micrometer/hr); type: functional
# U-251 [15] = assay: Antiinvasive activity in human U251 cells assessed as velocity of invasion at 5 uM measured up to 20 hrs by matrigel assay (reference value: 1151 to 1710 micrometer/hr); type: functional
# U-251 [16] = assay: Antiinvasive activity in human U251 cells assessed as velocity of invasion at 10 uM measured up to 20 hrs by matrigel assay (reference value: 1151 to 1710 micrometer/hr); type: functional
# A 172 [17] = assay: Antimigratory activity in human A172 cells assessed as velocity of migration at 1 uM measured up to 20 hrs by wound scratch assay (reference value: 2650 to 3123 micrometer/hr); type: functional; how it was run: as §2
# A 172 [18] = assay: Antimigratory activity in human A172 cells assessed as velocity of migration at 5 uM measured up to 20 hrs by wound scratch assay (reference value: 2650 to 3123 micrometer/hr); type: functional; how it was run: as §2
# A 172 [19] = assay: Antimigratory activity in human A172 cells assessed as velocity of migration at 10 uM measured up to 20 hrs by wound scratch assay (reference value: 2650 to 3123 micrometer/hr); type: functional; how it was run: as §2
# A 172 [20] = assay: Antiinvasive activity in human A172 cells assessed as velocity of invasion at 1 uM measured up to 20 hrs by matrigel assay (reference value: 2659 to 3047 micrometer/hr); type: functional
# A 172 [21] = assay: Antiinvasive activity in human A172 cells assessed as velocity of invasion at 5 uM measured up to 20 hrs by matrigel assay (reference value: 2659 to 3047 micrometer/hr); type: functional
# A 172 [22] = assay: Antiinvasive activity in human A172 cells assessed as velocity of invasion at 10 uM measured up to 20 hrs by matrigel assay (reference value: 2659 to 3047 micrometer/hr); type: functional
# [23] = Antimigratory activity in patient-derived RN1 cells assessed as velocity of migration at 1 uM measured up to 20 hrs by wound scratch assay (reference value: 937 to 1174 micrometer/hr); type: functional, Homo sapiens; how it was run: as §2
# [24] = Antimigratory activity in patient-derived RN1 cells assessed as velocity of migration at 5 uM measured up to 20 hrs by wound scratch assay (reference value: 937 to 1174 micrometer/hr); type: functional, Homo sapiens; how it was run: as §2
# [25] = Antimigratory activity in patient-derived RN1 cells assessed as velocity of migration at 10 uM measured up to 20 hrs by wound scratch assay (reference value: 937 to 1174 micrometer/hr); type: functional, Homo sapiens; how it was run: as §2
SMILES,pIC50 [1],pIC50 [2],pIC50 [3],pIC50 [4],pEC50 [5],pEC50 [6],pEC50 [7],pEC50 [8],other results
O=C(Nc1ccc(O)cc1)c1c[nH]c2ncc(-c3ccc(O)cc3)cc12,< 6.00,< 6.00,< 6.00,< 6.00,< 4.30,< 4.30,< 4.30,< 4.30,–
CC(=O)O[C@H]1C(=O)[C@@]2(C)[C@H]([C@H](OC(=O)c3ccccc3)[C@]3(O)C[C@H](OC(=O)[C@H](O)[C@@H](NC(=O)c4ccccc4)c4ccccc4)C(C)=C1C3(C)C)[C@]1(OC(C)=O)CO[C@@H]1C[C@@H]2O,–,–,–,–,–,–,–,–,inhibition (Homo sapiens): Active
Oc1ccc(-c2cnc3[nH]cc(-c4ccc(-c5nnn[nH]5)cc4)c3c2)cc1,6.38,6.55,6.76,7.07,< 4.30,< 4.30,< 4.30,< 4.30,–
Oc1ccc(-c2c[nH]c3ncc(-c4ccc5[nH]ccc5c4)cc23)cc1,6.19,6.69,7.29,7.59,< 4.30,< 4.30,< 4.30,4.52,–
Oc1ccc(-c2c[nH]c3ncc(-c4ccc(-c5nnn[nH]5)cc4)cc23)cc1,6.39,7.07,7.38,7.15,< 4.30,< 4.30,< 4.30,< 4.30,–
O=C(Nc1cccc(O)c1)c1c[nH]c2ncc(-c3ccc(O)cc3)cc12,< 6.00,< 6.00,< 6.00,< 6.00,< 4.30,< 4.30,< 4.30,< 4.30,–
Oc1ccc(-c2cnc3[nH]cc(-c4ccc5[nH]ccc5c4)c3c2)cc1,6.24,6.77,7.08,6.93,5.24,5.21,5.20,5.66,–
CC[C@]1(O)C[C@@H]2CN(CCc3c([nH]c4ccccc34)[C@@](C(=O)OC)(c3cc4c(cc3OC)N(C)[C@H]3[C@@](O)(C(=O)OC)[C@H](OC(C)=O)[C@]5(CC)C=CCN6CC[C@]43[C@@H]65)C2)C1,–,–,–,–,–,–,–,–,inhibition (Homo sapiens): Active
O=C(Nc1cccc(O)c1)c1cnc2[nH]cc(-c3ccc(O)cc3)c2c1,6.07,6.90,6.86,7.47,4.86,4.88,4.41,5.24,–
Oc1ccc(-c2ccc3[nH]nc(-c4ccc(O)cc4)c3c2)cc1,< 6.00,< 6.00,< 6.00,< 6.00,< 4.30,< 4.30,< 4.30,< 4.30,–

# Second part, led by results:
pIC50 [1],pIC50 [2],pIC50 [3],pIC50 [4],SMILES,pEC50 [5],pEC50 [6],pEC50 [7],pEC50 [8],other results
6.14,7.25,6.89,7.36,CS(=O)(=O)Nc1ccc(-c2cnc3[nH]cc(-c4ccc(O)cc4)c3c2)cc1,4.85,4.38,4.89,4.38,–
< 6.00,6.67,6.70,6.73,O=[N+]([O-])c1ccc(-c2cnc3[nH]cc(-c4ccc(O)cc4)c3c2)cc1,< 4.30,< 4.30,< 4.30,< 4.30,–
< 6.00,6.46,6.89,7.92,O=C(Nc1ccc(O)cc1)c1cnc2[nH]cc(-c3ccc(O)cc3)c2c1,4.90,4.68,4.42,5.28,–
< 6.00,< 6.00,< 6.00,< 6.00,Nc1ccc(-c2c[nH]c3ncc(-c4ccc(O)cc4)cc23)cc1,< 4.30,< 4.30,< 4.30,< 4.30,pEC50 (A 172 [9]): < 4.30; pEC50 (U-251 [10]): < 4.30; inhibition (Homo sapiens): inactive; Activity (U-251 [11]): 2331 um/hr; Activity (U-251 [12]): 2370 um/hr; Activity (U-251 [13]): 2702 um/hr; Activity (U-251 [14]): 1451 um/hr; Activity (U-251 [15]): 1481 um/hr; Activity (U-251 [16]): 1380 um/hr; Activity (A 172 [17]): 3123 um/hr; Activity (A 172 [18]): 3065 um/hr; Activity (A 172 [19]): 2827 um/hr; Activity (A 172 [20]): 2411 um/hr; Activity (A 172 [21]): 2232 um/hr; Activity (A 172 [22]): 2707 um/hr; Activity [23]: 1070 um/hr; Activity [24]: 929 um/hr; Activity [25]: 791 um/hr
6.78,7.85,7.82,7.32,Oc1ccc(-c2cnc3[nH]cc(-c4ccc(O)cc4)c3c2)cc1,5.70,5.96,5.29,5.39,–
6.32,7.51,7.77,8.02,NC(=O)Nc1ccc(-c2cnc3[nH]cc(-c4ccc(O)cc4)c3c2)cc1,4.66,< 4.30,< 4.30,4.55,–
< 6.00,< 6.00,< 6.00,< 6.00,Oc1ccc(-c2ccc3[nH]cc(-c4ccc(O)cc4)c3c2)cc1,< 4.30,< 4.30,< 4.30,< 4.30,–
